Results published in ChEMBL document CHEMBL4145683, “Total Synthesis and Structure-Activity Relationships Study of Odilorhabdins, a New Class of Peptides Showing Potent Antibacterial Activity” (J Med Chem, 2018).
In brackets after ≈: the same amount, converted by molar mass. Non-standard residues stand in square brackets, D forms with d. Residues, ends and D or L forms follow the SMILES beside them. *: point of attachment. Dab(3S-OH) = NC[C@H](O)[C@H](N)C(=O)O; ΔZArg = N=C(N)NCC/C=C(\N)C(=O)O; dOrn = NCCC[C@@H](N)C(=O)O; Abu = CC[C@H](N)C(=O)O; NH(CH2)4NH2 = NCCCCN*

What was measured:
Klebsiella pneumoniae = experiment: Antimicrobial activity against Klebsiella pneumoniae ATCC 43816 by broth microdilution method; type: functional; settings: Klebsiella pneumoniae, ATCC 43816; read-out: MIC
In short: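 Broth microdilution MIC per CLSI M07-A10, with inoculum prepared by direct colony suspension. Reference strains were from ATCC and NCTC.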

Escherichia coli [1] = experiment: Inhibition of bacterial protein synthesis in cell-free Escherichia coli incubated for 1 hr and measured for every 20 mins by bacterial cell-free transcription-translation assay; type: functional
In short: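 E. coli cell-free coupled transcription-translation used a GFP gene in pEXP5-CT as template, started with 1 μg plasmid in 50 μL reactions. Feed buffer was added at 30 min, with incubation at 30 °C. Fluorescence (ex 475/em 520 nm) was read every 20 min. IC50 was taken at 1 h after feed addition from a four-parameter log(inhibitor)–response fit. Duplicates.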

Escherichia coli [2] = experiment: microbe, parasite or virus in culture; settings: ATCC 25922

Row | Molecule | MIC (Klebsiella pneumoniae) [µg/mL] | IC50 (Escherichia coli [1]; Escherichia coli) [nM] | MIC (Escherichia coli [2]) [µg/mL] | IC50 (Escherichia coli [1]) [nM]
1 | N=C(N)NCC/C=C(\NC(=O)[C@H](CCCCN)NC(=O)[C@H](Cc1cnc[nH]1)NC(=O)[C@@H]1CCCN1C(=O)[C@@H](CCCN)NC(=O)CNC(=O)[C@@H](N)[C@@H](O)CN)C(=O)N[C@@H](CCCCN)C(=O)NCCCCN | > 64 | > 40000 | > 64 | 
2 | NCCCC[C@H](NC(=O)[C@H](Cc1cnc[nH]1)NC(=O)[C@@H]1CCCN1C(=O)[C@@H](CCCN)NC(=O)CNC(=O)[C@@H](NC(=O)[C@@H](NC(=O)[C@@H](N)CCCCN)[C@@H](O)CN)[C@@H](O)CN)C(=O)O | > 64 | 10000 | > 64 | 
3 | C[C@H](NC(=O)[C@@H](N)CCCCN)C(=O)N[C@H](C(=O)NCC(=O)N[C@H](CCCN)C(=O)N1CCC[C@H]1C(=O)N[C@@H](Cc1cnc[nH]1)C(=O)N[C@@H](CCCCN)C(=O)N/C(=C\CCNC(=N)N)C(=O)N[C@@H](CCCCN)C(=O)NCCCCN)[C@@H](O)CN | > 64 | 4500 | > 64 | 
4 | C[C@@H](NC(=O)CNC(=O)[C@@H](NC(=O)[C@@H](NC(=O)[C@@H](N)CCCCN)[C@@H](O)CN)[C@@H](O)CN)C(=O)N1CCC[C@H]1C(=O)N[C@@H](Cc1cnc[nH]1)C(=O)N[C@@H](CCCCN)C(=O)N/C(=C\CCNC(=N)N)C(=O)N[C@@H](CCCCN)C(=O)NCCCCN | > 64 | > 40000 | > 64 | 
5 | N=C(N)NCC/C=C(\NC(=O)[C@H](CCCCN)NC(=O)[C@H](Cc1cnc[nH]1)NC(=O)[C@@H]1CCCN1C(=O)[C@@H](CCCN)NC(=O)CNC(=O)[C@@H](NC(=O)[C@H](CO)NC(=O)[C@@H](N)CCCCN)[C@@H](O)CN)C(=O)N[C@@H](CCCCN)C(=O)NCCCCN | > 64 | > 40000 | > 64 | 
6 | NCCCC[C@H](N)C(=O)N[C@H](C(=O)N[C@H](C(=O)NCC(=O)N[C@H](CCCN)C(=O)N1CCC[C@H]1C(=O)N[C@@H](Cc1cnc[nH]1)C(=O)O)[C@@H](O)CN)[C@@H](O)CN | > 64 | 9600 | > 64 | 
7 | N=C(N)NCC/C=C(\NC(=O)[C@H](CCCCN)NC(=O)[C@H](Cc1cnc[nH]1)NC(=O)[C@@H]1CCCN1C(=O)[C@@H](CCCN)NC(=O)CNC(=O)[C@@H](NC(=O)[C@@H](N)[C@@H](O)CN)[C@@H](O)CN)C(=O)N[C@@H](CCCCN)C(=O)NCCCCN | > 64 | > 40000 | > 64 | 
8 | C[C@H](O)[C@H](NC(=O)[C@@H](N)CCCCN)C(=O)N[C@H](C(=O)NCC(=O)N[C@H](CCCN)C(=O)N1CCC[C@H]1C(=O)N[C@@H](Cc1cnc[nH]1)C(=O)N[C@@H](CCCCN)C(=O)N/C(=C\CCNC(=N)N)C(=O)N[C@@H](CCCCN)C(=O)NCCCCN)[C@@H](O)CN | > 64 | > 40000 | > 64 | 
9 | C[C@H](NC(=O)[C@@H](CCCN)NC(=O)CNC(=O)[C@@H](NC(=O)[C@@H](NC(=O)[C@@H](N)CCCCN)[C@@H](O)CN)[C@@H](O)CN)C(=O)N[C@@H](Cc1cnc[nH]1)C(=O)N[C@@H](CCCCN)C(=O)N/C(=C\CCNC(=N)N)C(=O)N[C@@H](CCCCN)C(=O)NCCCCN (H-K[Dab(3S-OH)][Dab(3S-OH)]G[dOrn]AHK[ΔZArg]K-{NH(CH2)4NH2}) | 32 (≈ 25.8 µM) | 2410 | 16 (≈ 12.9 µM) | 
10 | C[C@H](NC(=O)[C@H](CCCCN)NC(=O)[C@H](Cc1cnc[nH]1)NC(=O)[C@@H]1CCCN1C(=O)[C@@H](CCCN)NC(=O)CNC(=O)[C@@H](NC(=O)[C@@H](NC(=O)[C@@H](N)CCCCN)[C@@H](O)CN)[C@@H](O)CN)C(=O)N[C@@H](CCCCN)C(=O)NCCCCN (H-K[Dab(3S-OH)][Dab(3S-OH)]G[dOrn]PHKAK-{NH(CH2)4NH2}) | 64 (≈ 54.2 µM) | 2400 | > 64 | 
11 | O=C(N[C@H](CO)[C@H](O)c1ccc([N+](=O)[O-])cc1)C(Cl)Cl [CHLORAMPHENICOL] |  | 7740 |  | 
12 | CC[C@H]1OC(=O)[C@H](C)[C@@H](O[C@H]2C[C@@](C)(OC)[C@@H](O)[C@H](C)O2)[C@H](C)[C@@H](O[C@@H]2O[C@H](C)C[C@H](N(C)C)[C@H]2O)[C@](C)(O)C[C@@H](C)C(=O)[C@H](C)[C@@H](O)[C@]1(C)O [ERYTHROMYCIN] |  | 2120 |  | 
13 | GENTAMICIN |  |  |  | 310

Second part, led by results:

Row | MIC (Klebsiella pneumoniae) [µg/mL] | IC50 (Escherichia coli [1]; Escherichia coli) [nM] | MIC (Escherichia coli [2]) [µg/mL] | Molecule | IC50 (Escherichia coli [1]) [nM]
14 | 4 (≈ 3.31 µM) | 1850 | 16 (≈ 13.3 µM) | C[C@H](NC(=O)[C@H](Cc1cnc[nH]1)NC(=O)[C@@H]1CCCN1C(=O)[C@@H](CCCN)NC(=O)CNC(=O)[C@@H](NC(=O)[C@@H](NC(=O)[C@@H](N)CCCCN)[C@@H](O)CN)[C@@H](O)CN)C(=O)N/C(=C\CCNC(=N)N)C(=O)N[C@@H](CCCCN)C(=O)NCCCCN | 
15 | 8 (≈ 6.7 µM) | 830 | 16 (≈ 13.4 µM) | C/C=C(\NC(=O)[C@H](CCCCN)NC(=O)[C@H](Cc1cnc[nH]1)NC(=O)[C@@H]1CCCN1C(=O)[C@@H](CCCN)NC(=O)CNC(=O)[C@@H](NC(=O)[C@@H](NC(=O)[C@@H](N)CCCCN)[C@@H](O)CN)[C@@H](O)CN)C(=O)N[C@@H](CCCCN)C(=O)NCCCCN | 
16 | 8 (≈ 6.63 µM) | 730 | 16 (≈ 13.3 µM) | C[C@H](N)C(=O)N[C@H](C(=O)N[C@H](C(=O)NCC(=O)N[C@H](CCCN)C(=O)N1CCC[C@H]1C(=O)N[C@@H](Cc1cnc[nH]1)C(=O)N[C@@H](CCCCN)C(=O)N/C(=C\CCNC(=N)N)C(=O)N[C@@H](CCCCN)C(=O)NCCCCN)[C@@H](O)CN)[C@@H](O)CN (H-A[Dab(3S-OH)][Dab(3S-OH)]G[dOrn]PHK[ΔZArg]K-{NH(CH2)4NH2}) | 
17 | 8 (≈ 6.64 µM) | 1060 | 8 (≈ 6.64 µM) | N=C(N)NCC/C=C(\NC(=O)[C@H](CCCCN)NC(=O)[C@H](Cc1cnc[nH]1)NC(=O)[C@@H]1CCCN1C(=O)[C@@H](CCCN)NC(=O)CNC(=O)CNC(=O)[C@@H](NC(=O)[C@@H](N)CCCCN)[C@@H](O)CN)C(=O)N[C@@H](CCCCN)C(=O)NCCCCN (H-K[Dab(3S-OH)]GG[dOrn]PHK[ΔZArg]K-{NH(CH2)4NH2}) | 
18 | 4 (≈ 3.24 µM) | 660 | 4 (≈ 3.24 µM) | N=C(N)NCC/C=C(\NC(=O)[C@H](CCCCN)NC(=O)[C@H](Cc1cnc[nH]1)NC(=O)[C@@H]1CCCN1C(=O)[C@@H](CCCN)NC(=O)CNC(=O)[C@H](CO)NC(=O)[C@@H](NC(=O)[C@@H](N)CCCCN)[C@@H](O)CN)C(=O)N[C@@H](CCCCN)C(=O)NCCCCN (H-K[Dab(3S-OH)]SG[dOrn]PHK[ΔZArg]K-{NH(CH2)4NH2}) | 
19 | 2 (≈ 1.6 µM) | 800 | 4 (≈ 3.21 µM) | CC(C)[C@H](NC(=O)[C@@H](NC(=O)[C@@H](N)CCCCN)[C@@H](O)CN)C(=O)NCC(=O)N[C@H](CCCN)C(=O)N1CCC[C@H]1C(=O)N[C@@H](Cc1cnc[nH]1)C(=O)N[C@@H](CCCCN)C(=O)N/C(=C\CCNC(=N)N)C(=O)N[C@@H](CCCCN)C(=O)NCCCCN (H-K[Dab(3S-OH)]VG[dOrn]PHK[ΔZArg]K-{NH(CH2)4NH2}) | 
20 | 4 (≈ 3.24 µM) | 730 | 4 (≈ 3.24 µM) | CC[C@H](NC(=O)[C@@H](NC(=O)[C@@H](N)CCCCN)[C@@H](O)CN)C(=O)NCC(=O)N[C@H](CCCN)C(=O)N1CCC[C@H]1C(=O)N[C@@H](Cc1cnc[nH]1)C(=O)N[C@@H](CCCCN)C(=O)N/C(=C\CCNC(=N)N)C(=O)N[C@@H](CCCCN)C(=O)NCCCCN (H-K[Dab(3S-OH)][Abu]G[dOrn]PHK[ΔZArg]K-{NH(CH2)4NH2}) | 
21 | 8 (≈ 6.68 µM) | 390 | 8 (≈ 6.68 µM) | C[C@H](NC(=O)[C@@H]1CCCN1C(=O)[C@@H](CCCN)NC(=O)CNC(=O)[C@@H](NC(=O)[C@@H](NC(=O)[C@@H](N)CCCCN)[C@@H](O)CN)[C@@H](O)CN)C(=O)N[C@@H](CCCCN)C(=O)N/C(=C\CCNC(=N)N)C(=O)N[C@@H](CCCCN)C(=O)NCCCCN (H-K[Dab(3S-OH)][Dab(3S-OH)]G[dOrn]PAK[ΔZArg]K-{NH(CH2)4NH2}) | 
22 | 8 (≈ 6.32 µM) | 1530 | 32 (≈ 25.3 µM) | N=C(N)NCCC[C@H](NC(=O)[C@H](CCCCN)NC(=O)[C@H](Cc1cnc[nH]1)NC(=O)[C@@H]1CCCN1C(=O)[C@@H](CCCN)NC(=O)CNC(=O)[C@@H](NC(=O)[C@@H](NC(=O)[C@@H](N)CCCCN)[C@@H](O)CN)[C@@H](O)CN)C(=O)N[C@@H](CCCCN)C(=O)NCCCCN (H-K[Dab(3S-OH)][Dab(3S-OH)]G[dOrn]PHKRK-{NH(CH2)4NH2}) | 
23 | 16 (≈ 12.6 µM) | 980 | 16 (≈ 12.6 µM) | N=C(N)NCCC[C@@H](NC(=O)[C@H](CCCCN)NC(=O)[C@H](Cc1cnc[nH]1)NC(=O)[C@@H]1CCCN1C(=O)[C@@H](CCCN)NC(=O)CNC(=O)[C@@H](NC(=O)[C@@H](NC(=O)[C@@H](N)CCCCN)[C@@H](O)CN)[C@@H](O)CN)C(=O)N[C@@H](CCCCN)C(=O)NCCCCN (H-K[Dab(3S-OH)][Dab(3S-OH)]G[dOrn]PHK[dR]K-{NH(CH2)4NH2}) | 
24 | 4 (≈ 3.75 µM) | 430 | 16 (≈ 15 µM) | N=C(N)NCC/C=C(\NC(=O)[C@H](CCCCN)NC(=O)[C@H](Cc1cnc[nH]1)NC(=O)[C@@H]1CCCN1C(=O)[C@@H](CCCN)NC(=O)CNC(=O)[C@@H](NC(=O)[C@@H](NC(=O)[C@@H](N)CCCCN)[C@@H](O)CN)[C@@H](O)CN)C(=O)O (H-K[Dab(3S-OH)][Dab(3S-OH)]G[dOrn]PHK[ΔZArg]-OH) | 
25 | 8 (≈ 6.63 µM) | 1040 | 8 (≈ 6.63 µM) | C[C@H](NC(=O)/C(=C/CCNC(=N)N)NC(=O)[C@H](CCCCN)NC(=O)[C@H](Cc1cnc[nH]1)NC(=O)[C@@H]1CCCN1C(=O)[C@@H](CCCN)NC(=O)CNC(=O)[C@@H](NC(=O)[C@@H](NC(=O)[C@@H](N)CCCCN)[C@@H](O)CN)[C@@H](O)CN)C(=O)NCCCCN (H-K[Dab(3S-OH)][Dab(3S-OH)]G[dOrn]PHK[ΔZArg]A-{NH(CH2)4NH2}) | 
26 |  | 990 |  | CN[C@@H]1[C@H](O)[C@H](NC)[C@H]2O[C@@]3(O)C(=O)C[C@@H](C)O[C@H]3O[C@@H]2[C@H]1O [SPECTINOMYCIN] | 
